Compound activity as filed in PubChem BioAssay.
This is a sample that favours compounds with a hit; in the whole collection about 3.8% have one here.
hERG protect: shields human hERG channel from block by proarrhythmic agents; actives 0.51% (n = 310,000); AID 1511; Q12809; activation (rescue from dofetilide block), less the hit threshold, % at 10 µM; CHO-hERG, FluxOR thallium flux, dofetilide IC70 present;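 active means activation above the mean of controls blocked by dofetilide plus 5 SD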;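 further: thallium influx through hERG after potassium depolarization seen as dye fluorescence rise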
KCNQ1 inh: human KCNQ1 channel inhibition; B-score at 10 µM; CHO-K1 KCNQ1, FluxOR thallium flux fluorescence; hits give high values; P51787; actives 1.3% (n = 310,000);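 active means compounds whose thallium flux B-score, printed positive for inhibition, exceeds three library SD while starting fluorescence stays within three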;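 further: channel opened by potassium depolarization with thallium stimulus after 20 min compound exposure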
KCNQ1 act: potentiators or activators of human KCNQ1 potassium channel. P51787. CHO-K1 KCNQ1, thallium flux FluxOR fluorescence; hits give high values. B-score at 10 µM. actives 0.35% (n = 310,000). AID 2648;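 active means fluorescence ratio B-score, a plate-corrected score, at least three library SD, with initial intensity B-score within 5 SD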
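Doses: Single concentration per compound, DMSO matched to controls | Test system: KCNQ1-transfected CHO-K1 cells | Timing: 90 min dye loading and 20 min compound exposure, both at room temperature | Measured by: Kinetic FluxOR thallium fluorescence, 10-s 1-Hz baseline, 110-s post-stimulus read | Medium: Assay buffer with matched DMSO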
KCNK3 block: human KCNK3 channel inhibition, primary screen; O14649; CHO-KCNK3 thallium flux, FluxOR fluorescence; hits give low values; B-score at 10 µM; actives 0.84% (n = 340,000);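 active means B-score under library mean minus 4 SD, starting fluorescence ratio at most library mean plus 5 SD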;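 further: more negative B-score means stronger inhibition of thallium flux through KCNK3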
KCNK9 block: human KCNK9 channel inhibition; Q9NPC2; HEK293 KCNK9, FluxOR thallium flux fluorescence; hits give low values; B-score at 10 µM; actives 1.2% (n = 310,000); AID 488922;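 active means ratio B-score over 3 SD below the library mean, with starting fluorescence within 5 SD of its mean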;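 further: negative B-score means less thallium flux so channel inhibition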
Kir21 inh: Kir2.1 (mouse) channel inhibition; actives 0.85% (n = 310,000); B-score at 10 µM; HEK293-Kir2.1, FluxOR thallium flux fluorescence; hits give low values; P35561; AID 1672;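 active means fluorescence ratio B-score at or below minus 3 SD of library scores, with starting-brightness B-score within 2 SD, cut at about -4.2 in these data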;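 further: channel flux triggered by added potassium and thallium sulfate stimulus; B-score of peak minus minimum fluorescence over baseline after thallium stimulus; more negative B-score means stronger Kir2.1 block with less thallium influx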
Target sequence (P35561 whole entry, looked up): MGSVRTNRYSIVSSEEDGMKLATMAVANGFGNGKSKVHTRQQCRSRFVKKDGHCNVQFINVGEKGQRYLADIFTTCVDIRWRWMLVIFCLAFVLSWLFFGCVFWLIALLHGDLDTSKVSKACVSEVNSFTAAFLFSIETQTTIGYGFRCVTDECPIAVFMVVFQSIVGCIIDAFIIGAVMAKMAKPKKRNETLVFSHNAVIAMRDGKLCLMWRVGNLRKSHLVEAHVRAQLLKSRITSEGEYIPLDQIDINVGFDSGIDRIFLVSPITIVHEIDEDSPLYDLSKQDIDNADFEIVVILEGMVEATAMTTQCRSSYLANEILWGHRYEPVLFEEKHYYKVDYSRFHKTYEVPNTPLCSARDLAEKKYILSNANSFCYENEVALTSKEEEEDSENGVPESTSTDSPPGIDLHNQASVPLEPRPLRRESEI
* = called active by the depositor; i = inactive; . = no result given.

SMILES	hERG protect	KCNQ1 inh	KCNQ1 act	KCNK3 block	KCNK9 block	Kir21 inh
COc1ccc2[nH]c3c(c2c1)CCN1C(=O)C(CC(=O)NCc2ccco2)C[C@H](C(=O)N2CCOCC2)[C@@]31CCC1CCCC1 (stereo partly drawn)	.	.	.	i	.	.
O=C(N/N=C/c1ccc2cccc(OCc3ccccc3)c2n1)c1ccc(Br)cc1	11*	i	i	i	i	2.8
CCN(c1ccccc1)S(=O)(=O)c1ccc(NC(=O)c2nc(S(C)(=O)=O)ncc2Cl)cc1	-18	i	17*	i	i	-2.5
CCOC(=O)Cc1csc(NC(=S)NC(=O)c2ccc(F)cc2)n1	1	i	8*	i	i	1.2
CC1=NN(c2ccccc2)C(=O)/C1=C/c1cccs1	-9	i	i	i	i	-0.33
Cc1cc(C(=O)O)cc(S(=O)(=O)Nc2ccccc2C(=O)NC2CC2)c1C	.	.	.	i	.	.
CCN(CC(=O)Nc1ccc2c(c1)OCCO2)S(=O)(=O)c1ccc(F)cc1	-6	i	i	i	i	0.2
O=C(/C=C/c1cn(CC(O)CN2CCCCC2)c2ccccc12)c1cccs1 (stereo not drawn)	-31	7*	i	i	i	-7.1
O=c1c(O)c(-c2cccs2)oc2ccccc12	33*	i	55*	i	i	-4
CCN(C[C@H]1N[C@@](CC)(C(=O)OC)[C@H]2C(=O)N(C)C(=O)[C@@H]12)C(=O)c1ccccc1	.	.	.	i	.	.
OCCN1CCN(Cc2cccc(Oc3ccc(Cl)cc3)c2)CC1	-16	i	i	i	i	-5.2*
CCc1cc(C(=O)NC2CCCc3c2cnn3-c2cccc(C)c2C)n(C)n1 (stereo not drawn)	-16	11*	i	.	i	-0.56
COc1cccc(CC(=O)Nc2ccccc2N2CCCC2)c1	-6	i	i	i	i	-6.7*
N=c1n(Cc2ccccc2)c2ccccc2n1CC(O)COc1ccc(Cl)cc1Cl (stereo not drawn)	-11	i	i	i	i	-4.2
COc1ccc(Cn2ccnc2SCC(=O)Nc2ccccc2OC)cc1	-9	i	i	i	i	-4.5*
O=C(c1ccc(OC2CCN(Cc3ccc(F)cc3)CC2)cc1)N1CCCC1	-5	i	i	i	i	-4.2*
COc1cc(CN2CCN(Cc3ccc(SC)cc3)CC2)cc(OC)c1O	-4	i	i	i	i	0.19
CCCc1nc2ccc(NC(=O)c3cccs3)cc2c(=O)n1Cc1ccc(Cl)cc1	-9	i	i	i	-6.8*	0.78
CCn1c(=O)c(C(=O)NNC(=O)c2ccccc2)c(O)c2ccccc21	-6	i	i	i	i	0.48
CC1=NN(c2nc(-c3ccc(C)cc3)cs2)C(=O)C1N=Nc1ccccc1O (stereo not drawn)	-13	6*	i	i	i	-0.35
S=C(Nc1cccc(Cl)c1)Nc1ccccc1Oc1ccccc1	-7	8*	i	i	i	-1.4
Nc1nc(CCl)nc(Nc2ccc3ccccc3c2)n1	-10	i	13*	i	i	-0.43
NC(=O)[C@@H]1CCCN1Cc1nc(Cc2ccccc2Cl)no1	-4	i	i	i	i	2.2
O=C1CCC(c2ccc3ccccc3c2)O1 (stereo not drawn)	.	.	.	i	.	.
COc1cc(NC(=S)NNC(=O)C(C)(C)O)cc(OC)c1	8.9*	i	i	i	i	0
SMILES	hERG protect	KCNQ1 inh	KCNQ1 act	KCNK3 block	KCNK9 block	Kir21 inh
COCCCNCCCOc1ccc(Cl)cc1Br	-21	i	i	i	i	-1.6
Cc1cc(OC(=O)c2cc(C(F)(F)F)cc(C(F)(F)F)c2)c([N+](=O)[O-])c(=O)[nH]1	-7	i	i	i	i	0.89
NS(=O)(=O)c1ccc(CCNC(=O)CCCOc2ccccc2)cc1	-6	i	i	i	i	0.7
CN(C)CCCNS(=O)(=O)c1ccc(N2CCC(c3ccc(Cl)cc3)=N2)cc1	8.7*	9*	i	.	-11*	-3.4
O=C1CSC(c2ccccc2)N1CCc1ccccc1 (stereo not drawn)	-9	i	i	i	i	-4.2*
O=C(Cn1ncc2c(=O)oc3ccccc3c21)N1CCN(c2ccccn2)CC1	-3	i	i	i	i	0.85
O=C(NCCC(c1ccccc1)c1ccccc1)c1cccs1	-4	i	i	i	-7*	-3.2
